Screening data: PubChem, Johns Hopkins Ion Channel Center
TRPC6 inh: mouse TRPC6 channel inhibition; HEK293-TRPC6, membrane potential dye, ACh-evoked depolarization; hits give low values; AID 2553; B-score at 10 µM; Q61143; actives 1.1% (n = 310,000);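 active = B-score under library mean minus 3 SD, initial fluorescence not abnormally high, positive integrated signal ratio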;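 also: B-score derived from integrated fluorescence ratio over the kinetic read; more negative B-score means stronger inhibition of depolarization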
Target sequence (Q61143 whole entry, looked up): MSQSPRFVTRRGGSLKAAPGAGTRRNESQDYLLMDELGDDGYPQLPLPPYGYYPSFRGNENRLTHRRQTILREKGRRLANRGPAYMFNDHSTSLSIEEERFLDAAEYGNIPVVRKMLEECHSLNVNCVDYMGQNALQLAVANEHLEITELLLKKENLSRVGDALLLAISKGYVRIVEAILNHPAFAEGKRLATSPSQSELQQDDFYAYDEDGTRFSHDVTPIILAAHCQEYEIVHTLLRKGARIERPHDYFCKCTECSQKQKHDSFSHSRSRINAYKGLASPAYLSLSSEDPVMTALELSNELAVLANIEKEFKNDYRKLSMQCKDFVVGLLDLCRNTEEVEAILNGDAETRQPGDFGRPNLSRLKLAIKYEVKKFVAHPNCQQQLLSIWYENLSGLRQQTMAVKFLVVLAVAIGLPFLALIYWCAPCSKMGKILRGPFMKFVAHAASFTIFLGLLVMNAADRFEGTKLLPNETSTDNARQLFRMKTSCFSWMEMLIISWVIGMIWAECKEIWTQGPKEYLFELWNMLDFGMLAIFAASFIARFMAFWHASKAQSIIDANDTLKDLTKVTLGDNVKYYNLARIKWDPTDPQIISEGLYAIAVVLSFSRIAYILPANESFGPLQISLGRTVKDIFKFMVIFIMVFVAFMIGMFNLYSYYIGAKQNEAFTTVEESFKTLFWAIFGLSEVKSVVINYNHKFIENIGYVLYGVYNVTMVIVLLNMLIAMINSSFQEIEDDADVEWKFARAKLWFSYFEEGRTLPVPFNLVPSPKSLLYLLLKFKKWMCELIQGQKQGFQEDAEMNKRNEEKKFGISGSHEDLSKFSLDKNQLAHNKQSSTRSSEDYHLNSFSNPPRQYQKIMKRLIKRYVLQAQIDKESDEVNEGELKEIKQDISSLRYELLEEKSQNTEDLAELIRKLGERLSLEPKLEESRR
TRPC4 block: inhibitors of mouse TRPC4 channel | Q9QUQ5 | HEK293 TRPC4beta/mu-opioid, DAMGO-evoked Fluo4 calcium flux; hits give low values | B-score at 10 µM | actives 0.39% (n = 300,000) | AID 2247;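 active = B-score over 3 SD under the library average, no early fluorescence shift, positive overall ratio signal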
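Material: HEK293 cells with stable TRPC4beta plus mu-opioid receptor expression / Probe or stimulus: DAMGO in two steps, submaximal then maximal / Compound: single concentration per test compound / Technique: kinetic Fluo4 fluorescence imaging of calcium influx / Read-out: per-well B score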
TRPC6 act: activates the mouse TRPC6 cation channel; B-score at 10 µM; actives 0.13% (n = 310,000); AID 2550; Q61143; HEK293-TRPC6 membrane potential dye fluorescence; hits give high values;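 active = B-score of the integrated fluorescence ratio above library mean plus 3 SD, and starting fluorescence ratio within library mean plus 5 SD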;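 also: higher score means more depolarization so channel activation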
TRPC4 act: opens the mouse TRPC4 cation channel; Q9QUQ5; actives 0.49% (n = 310,000); B-score at 10 µM; HEK293 TRPC4beta/mu-opioid, Fluo4 calcium fluorescence; hits give high values;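 active = B-score above 5 SD of library B-scores, and initial fluorescence ratio not above library mean plus 5 SD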;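 also: positive B-score marks a calcium rise read as TRPC4 activation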
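Assay system: HEK293 stable line with TRPC4beta plus mu-opioid receptor; schedule: 45 min room-temperature Fluo4 loading, 110 s read; technique: kinetic Fluo4 calcium fluorescence; evaluation: integrated baseline-normalised fluorescence ratio, converted to per-well B score; controls: buffer (low) and maximal DAMGO (high)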
TRPC4 PAM: TRPC4 (mouse) allosteric potentiation | Q9QUQ5 | HEK293 TRPC4beta/mu-opioid, DAMGO EC20, Fluo-4 Ca2+ flux; hits give high values | B-score at 10 µM | actives 0.42% (n = 310,000) | AID 2227;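 active = B-score of calcium response area above 5 SD of library B-scores, with initial fluorescence ratio within 5 SD of library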
TRPC4 spec 2: second selectivity test of TRPC6 inhibitors: effect on mouse TRPC4. AID 2776. actives 42% (n = 920). shares compounds with TRPC6 inh. HEK293 TRPC4/MOR, membrane potential dye fluorescence; channel activated by saturating DAMGO dose. inhibition, % at 10 µM;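 active = compounds whose fluorescence signal differed from control wells by over 3 SD, either direction, in both duplicate plates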
TRPC4 spec: selectivity of TRPC6 inhibitors: effect on mouse TRPC4; shares compounds with TRPC6 inh; HEK293 TRPC4/mu-opioid, membrane potential fluorescence; activity change, negative = inhibition, % at 10 µM; actives 61% (n = 920); AID 2777;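 active = rise or fall in signal beyond 3 SD of buffer-only wells in both replicate plates, either sign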;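 also: integrated kinetic ratio of fluorescence range over baseline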
HEK293 MPD ctr 2-1: second check of TRPC6 inhibitor effects in parental HEK293 cells; shares compounds with TRPC6 inh; parental HEK293 membrane potential dye fluorescence; maximal acetylcholine challenge after compound addition; signal change vs control, % at 10 µM; actives 31% (n = 920); AID 2779;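 active = membrane potential signal moving either way by over 3 SD of the maximum-effect control, in both duplicate plates, meaning non-specific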
HEK293 MPD ctr-1: checks TRPC6 inhibitor effects in parental HEK293 cells; shares compounds with TRPC6 inh; membrane potential signal change, % at 10 µM; actives 60% (n = 920); parental HEK293 membrane potential dye fluorescence;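 active = membrane potential signal shifting up or down by more than 3 SD of buffer-only wells, on both duplicate plates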
HEK293 MPD ctr-2: checks TRPC6 modulator effects in parental HEK293 cells; shares compounds with TRPC6 inh; membrane potential dye fluorescence; membrane potential signal change, % at 10 µM; actives 51% (n = 2,400);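 active = membrane potential signal moves up or down beyond 5 SD from buffer-only wells, on both duplicate plates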
HEK293 MPD ctr 2-2: second counter-screen for TRPC6 modulators: effect in parental HEK293 cells; shares compounds with TRPC6 inh; membrane potential dye fluorescence; after compound, maximal acetylcholine stimulation; inhibition, % at 10 µM; actives 14% (n = 2,400); AID 488926;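 active = membrane potential signal drops by more than 5 SD from the mean control signal, in both duplicate plates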
TRPC4 ctr mod: tests whether TRPC6 modulators also affect mouse TRPC4; actives 69% (n = 2,400); percent change from control (negative = decrease, positive = increase), % at 10 µM; HEK293 TRPC4/mu-opioid, membrane potential fluorescence; shares compounds with TRPC6 inh;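 active = membrane potential signal moved up or down beyond 5 SD of buffer control wells, in both duplicate plates, actives on both sides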
TRPC4/MOR inh 2: second selectivity test of TRPC6 modulators against mouse TRPC4; shares compounds with TRPC6 inh; HEK293 TRPC4/mu-opioid, membrane potential dye fluorescence; stimulated with maximal-effect DAMGO; inhibition, % at 10 µM; actives 55% (n = 2,400); AID 488928;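 active = drop in membrane potential signal beyond 5 SD of the control wells in both duplicate plates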;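 also: TRPC4 counter screen for TRPC6 hits run under conditions tuned for TRPC6 not TRPC4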
TRPC6 inh conf: confirmation of mouse TRPC6 inhibitors | actives 43% (n = 3,300) | shares compounds with TRPC6 inh | HEK293-TRPC6, membrane potential dye, ACh-evoked depolarization | inhibition, % at 10 µM;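 active = fluorescence ratio falls more than 5 SD below the full-stimulation control mean, in both duplicate runs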;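 also: integrated fluorescence ratio of peak minus minimum over baseline after agonist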
TRPC6 act confirm: confirmation of mouse TRPC6 activators. actives 11% (n = 2,800). shares compounds with TRPC6 inh. HEK293-TRPC6 membrane potential dye fluorescence, FDSS. activation, % at 10 µM;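 active = ratio signal rise beyond 5 SD above unstimulated control wells' mean, seen in both duplicate runs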
Numbers stand for hits; – = inactive; · = no result given; ! = not active in a repeat. A selection: hits, their analogues and other compounds. The true share with any hit is near 2.3%.

SMILES	TRPC6 inh	TRPC4 block	TRPC6 act	TRPC4 act	TRPC4 PAM	HEK293 MPD ctr-2	HEK293 MPD ctr 2-2	TRPC4 ctr mod	TRPC4/MOR inh 2	TRPC6 inh conf	TRPC6 act confirm	others
N=c1c(C(=O)NCC2CCCO2)cc2c(=O)n3ccccc3nc2n1Cc1ccc(F)cc1 (stereo not given)	-6.02	–	–	–	–	–	–	-9.5%	48.5%	48.0%	–
Cc1cc(C)c2sc(N(CCCN(C)C)C(=O)c3ccc(S(=O)(=O)N4CCc5ccccc5C4)cc3)nc2c1	–	–	–	–	–	·	·	·	·	·	·
COc1cc(NC(=O)c2ccc(N3CC4CC(C3)c3cccc(=O)n3C4)c(NC(=O)c3ccncc3)c2)cc(OC)c1OC (stereo not given)	–	–	–	–	–	·	·	·	·	·	·
CCn1c(SCC(=O)Nc2ccc(C)cc2)nc2sc3c(c2c1=O)CCN(C)C3	–	–	–	–	–	·	·	·	·	·	·
COc1cc(-c2nc3ccccn3c2/N=C/c2cc(OC)c(O)cc2Cl)ccc1O	-5.8	–	–	–	–	–	–	-10%	34%	–	–
COc1ccccc1NC(=O)CC1COc2ccccc2O1 (stereo not given)	–	–	–	–	–	·	·	·	·	·	·
COCCNC(=S)Nc1ccc2nc(N3CCCC3)cc(C)c2c1	-6.16	–	–	–	–	-135.0%	82.0%	-26.0%	40.5%	71.0%	–
COc1ccc(CCNC(=S)NC2CCN(Cc3ccccc3)CC2)cc1	–	–	–	–	–	·	·	·	·	·	·
N#C/C(=N\Nc1cccc([N+](=O)[O-])c1)C(=O)c1ccc(Br)cc1	-7.34	-6	–	–	–	·	·	·	·	78.6%	–	TRPC4 spec 2=53.0%;TRPC4 spec=–;HEK293 MPD ctr 2-1=–;HEK293 MPD ctr-1=-156.5%
Cc1cccc(C)c1Nc1c(-c2ccc(N3CCOCC3)cc2)nc2cnccn12	-8.33	–	–	–	–	-235.5%	–	-42.0%	92.0%	75.0%	–
Cc1sc(NC(=O)c2ccccc2)c(C(=O)NCCN(C)C)c1C	-11	–	–	148	–	-161%	–	-31%	74%	62%	–
NC(=O)CSc1nnc(-c2ccccc2F)n1C1CC1	–	–	–	–	–	·	·	·	·	·	·
O=C(NCCCN1CCOCC1)/C(=C/c1cccs1)NC(=O)c1ccccc1	–	–	–	–	–	·	·	·	·	·	·
CN(C)c1nc(N)c(C(=O)N=C(N)N)nc1Cl	-7.3	–	–	–	–	·	·	·	·	–	–	TRPC4 spec 2=–;TRPC4 spec=-24%;HEK293 MPD ctr 2-1=–;HEK293 MPD ctr-1=-364%
CCCOC(=O)C(C)n1cnc2scc(-c3ccc(C)cc3)c2c1=O (stereo not given)	–	–	–	–	–	·	·	·	·	·	·
CCOc1ccc(S(=O)(=O)N2CCc3cc(OC)c(OC)cc3C2)cc1	–	–	12	–	–	–	–	10%	–	·	114%
C[C@@H]1NC(=O)N(c2ccc(F)cc2)C1=O	–	–	–	–	–	·	·	·	·	·	·
Cc1ccc(C2C3=C(NCCN=C3c3ccccc3)C(=O)N2c2ccccc2)cc1 (stereo not given)	-6.62	–	–	–	–	·	·	·	·	74.9%	–	TRPC4 spec 2=16.5%;TRPC4 spec=18.4%;HEK293 MPD ctr 2-1=–;HEK293 MPD ctr-1=1.3%
CCCC(C)NC(=O)COC(=O)c1cccc(NS(C)(=O)=O)c1 (stereo not given)	–	–	–	–	–	·	·	·	·	·	·
Cn1c(CNc2nc3ccccc3n2CCN2CCCCC2)nc2ccccc21	-6.55	–	–	–	–	–	–	–	72.5%	44.0%	–
CS(=O)(=O)Cc1cccc(C(=O)NC2CCSc3ccccc32)c1 (stereo not given)	–	–	–	–	–	·	·	·	·	·	·
N#Cc1cccc2c1-c1ccccc1/C2=N/NC(N)=S	–	–	–	–	–	·	·	·	·	·	·
CCCCCCn1c(=O)[nH]c2c(c1=O)CCC2	–	–	–	–	–	·	·	·	·	·	·
COc1ccc(C(CCNCc2ccc(N(C)C)cc2)C(C)C)cc1 (stereo not given)	-5.17	–	–	–	–	237.0%	–	44.5%	56.0%	46.5%	·
CC12CCC(=O)N1C(C(=O)N1CCN(S(=O)(=O)c3ccc(Br)cc3Cl)CC1)CS2 (stereo not given)	–	–	–	–	–	·	·	·	·	·	·
SMILES	TRPC6 inh	TRPC4 block	TRPC6 act	TRPC4 act	TRPC4 PAM	HEK293 MPD ctr-2	HEK293 MPD ctr 2-2	TRPC4 ctr mod	TRPC4/MOR inh 2	TRPC6 inh conf	TRPC6 act confirm	others
Nc1nc(Nc2ccccc2)nc2ccccc12	-22	–	–	–	–	-199.5%	90.5%	-45.5%	86.5%	85.5%	–
COc1cccc(CNC(=O)C(=O)NCC2OCCCN2S(=O)(=O)c2cc(C)ccc2C)c1 (stereo not given)	–	–	–	–	–	·	·	·	·	·	·
Cc1nc2cc(-c3ccc(Cl)cc3)nn2c(NCCN(C)C)c1C	-6	–	–	–	–	-89%	–	-21%	46%	–	–
CCOC(=O)C1(Cc2ccccc2)CCN(Cc2csc(C(C)=O)c2)CC1	–	–	–	–	–	·	·	·	·	·	·
CC1=CC(C)(C)N(C(=O)CNC2CCCC2)c2cc(C)ccc21	-6.4	–	–	–	–	125%	–	31%	45%	54%	·
Cn1c(=O)n(Cc2ccc(F)cc2)c(=O)c2c1nc1n2CCCN1Cc1ccccc1	-5.1	–	–	–	–	–	–	–	–	–	–
O=C(N/N=C/c1c[nH]c2ccccc12)c1cc(Br)ccc1O	-6.33	–	–	–	–	–	–	–	60.5%	44.0%	–
CC[n+]1c(/C=C/c2ccc(OC)c(OC)c2)ccc2ccccc21	-8.1	–	–	–	–	-214%	–	-52%	40%	–	–
CCn1c(NC(=O)c2ccccc2)nc2ccccc21	–	–	–	–	–	·	·	·	·	·	·
CN(CC(=O)Nc1ccc(N2CCOCC2)cc1)CC(=O)Nc1ccccc1C#N	–	–	–	–	–	·	·	·	·	·	·
CCC(COC(=O)Nc1cccc(C)c1)NC(=O)OCC(C)C (stereo not given)	-5.09	–	–	–	–	–	–	–	–	–	–
